Published values from different studies.
Lines come from different studies, so protocols differ.
Observed: cell growth or viability

| Compound | cell line | method | tested at | time | quantity | result |
| --- | --- | --- | --- | --- | --- | --- |
| O=C(Nc1ccc(C2CCCCC2)cc1)[C@H]1O[C@H](O[C@@H]2[C@@H](OCc3ccc4ccccc4c3)[C@H](O[C@H]3O[C@H](CNS(=O)(=O)O)[C@@H](OCc4ccc5ccccc5c4)C[C@H]3NS(=O)(=O)O)[C@@H](NS(=O)(=O)O)C[C@H]2NS(=O)(=O)O)[C@H](OCc2ccc3ccccc3c2)[C@@H](NS(=O)(=O)O)[C@@H]1OCc1ccc2ccccc2c1 | 4T1 | CCK-8 | 120 µM | 48 h | viability | 5 to 10% |
| O=C(Nc1cccc(Br)c1)c1cccc(S(=O)(=O)N2CCCCCC2)c1 | OCI-Ly1 | ATP luminescence | 1 µM | 5 days | viability | 153% |
| CCCCCCCCCCCCCCCCCCOc1cccc(CC(=O)OCC[N+](C)(C)C)c1 | HOP-62 | SRB | 10 µM |  | inhibition | 3.94% |
| O=C(/C=C/c1cccc(C(=O)NO)c1)NO | OCI-Ly1 | ATP luminescence | 0.1 µM | 5 days | viability | 181% |
| NC(=O)c1ccc(-c2nc3ccc4[nH]ncc4c3c3c2CCCC3)cc1 | K562 | resazurin |  | 72 h | GI50 | 7600 nM |
| O=C(NO)c1ccc(CC(=O)N(CCO)c2ccccc2)cc1 | OCI-Ly1 | ATP luminescence | 0.1 µM | 5 days | viability | 94.6% |
| CCCCCCCCCCCCCCCCCCOCC(COP(=O)([O-])OCC[N+](C)(C)C)OC (stereo not drawn) | HOP-62 | SRB | 10 µM |  | inhibition | 56% |
| O=C(NCC1CC1)c1ccc(-c2nc3ccc4[nH]ncc4c3c3c2CCCC3)cc1 | K562 | resazurin |  | 72 h | GI50 | > 10000 nM |
| CCCCCCCCCCCCCCCCCCOc1ccccc1CC(=O)OCC[N+]1(C)CCOCC1 | HOP-92 | SRB | 10 µM |  | inhibition | 55.8% |
| Cc1n[nH]c2ccc3nc(-c4ccc(C(=O)NCCN5CCCC5)cc4)c4c(c3c12)CCCC4 | K562 | resazurin |  | 72 h | GI50 | 2300 nM |
| CCCCCCCCCCCCCCCCCCOc1ccccc1CC(=O)OCC[N+](CC)(CC)CC | HOP-92 | SRB | 10 µM |  | inhibition | 93.2% |
| O=C(NCCN1CCCC1)c1ccc(-c2nc3ccc4[nH]ncc4c3c3c2CCCC3)c(F)c1 | K562 | resazurin |  | 72 h | GI50 | 1700 nM |
| COC(=O)CNC(=O)C(=O)OC | OCI-Ly1 | ATP luminescence | 0.1 µM | 5 days | viability | 198% |
| CN(C)CCNC(=O)c1ccc(-c2nc3ccc4[nH]ncc4c3c3c2CCCCC3)c(F)c1 | K562 | resazurin |  | 72 h | GI50 | 1400 nM |
| CCCCCCCCCCCCCCCCCCOc1ccccc1CC(=O)OCC[N+](C)(C)C | HOP-62 | SRB | 10 µM |  | inhibition | 95.1% |
